Test results from ChEMBL document CHEMBL1133094 (J Med Chem, 2000).

Experiments:
D(2) dopamine receptor = D(2) dopamine receptor (Rattus norvegicus, UniProt P61169); test: Binding Affinity was determined against Dopamine receptor D2 in rat striatal membranes using [3H]- spiperone radioligand.; format: cell membranes, Striatum, Membrane
D(1A) dopamine receptor = D(1A) dopamine receptor (Rattus norvegicus, UniProt P18901); test: Binding Affinity was determined against Dopamine receptor D1 in rat striatal membranes using [3H]- SCH 23390 radioligand.; format: cell membranes, Striatum, Membrane
How it was run: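 Competition binding with rat striatal membranes as tissue source, reported as pKi. The labelled site is the D1-like family (D1 and D5 subtypes), not D1 alone. All compounds were tested as racemates.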

Chain of D(2) dopamine receptor (P61169 whole entry): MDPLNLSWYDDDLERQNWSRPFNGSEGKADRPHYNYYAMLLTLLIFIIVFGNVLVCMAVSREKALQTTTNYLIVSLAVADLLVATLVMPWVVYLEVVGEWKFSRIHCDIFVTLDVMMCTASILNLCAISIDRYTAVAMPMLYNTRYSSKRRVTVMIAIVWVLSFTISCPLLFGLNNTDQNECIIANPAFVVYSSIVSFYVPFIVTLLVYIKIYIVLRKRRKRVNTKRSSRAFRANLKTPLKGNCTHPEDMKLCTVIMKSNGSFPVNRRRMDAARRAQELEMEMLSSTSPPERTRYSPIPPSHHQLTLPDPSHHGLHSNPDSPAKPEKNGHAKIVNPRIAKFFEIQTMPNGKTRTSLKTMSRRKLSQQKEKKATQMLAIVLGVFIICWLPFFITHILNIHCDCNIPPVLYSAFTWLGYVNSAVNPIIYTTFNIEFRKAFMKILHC
Chain of D(1A) dopamine receptor (P18901 whole entry): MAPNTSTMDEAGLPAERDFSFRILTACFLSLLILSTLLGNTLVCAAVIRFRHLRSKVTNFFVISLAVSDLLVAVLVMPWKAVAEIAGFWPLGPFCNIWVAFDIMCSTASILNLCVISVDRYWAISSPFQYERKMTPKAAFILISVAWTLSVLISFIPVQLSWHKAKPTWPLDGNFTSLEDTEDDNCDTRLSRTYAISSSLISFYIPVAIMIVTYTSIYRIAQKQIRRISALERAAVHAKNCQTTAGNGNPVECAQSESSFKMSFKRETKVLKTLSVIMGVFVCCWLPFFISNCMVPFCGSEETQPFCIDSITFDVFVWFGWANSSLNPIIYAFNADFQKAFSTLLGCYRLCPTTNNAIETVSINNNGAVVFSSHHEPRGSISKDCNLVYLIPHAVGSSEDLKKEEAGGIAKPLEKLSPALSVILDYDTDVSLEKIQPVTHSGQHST

Row | Ki (D(2) dopamine receptor) [µM] | Ki (D(1A) dopamine receptor) [µM] | SMILES
1 | > 10 | 0.389 | COc1ccc(Br)c(CC2c3c(O)ccc(Br)c3CCN2C)c1 (centres undefined)
2 | 0.724 | 4.79 | CN1CCc2cccc3c2C1Cc1cc(O)ccc1O3 (centres undefined)
3 | 3.09 | 3.02 | CCN1CCc2cc(OC)cc(Br)c2C1Cc1ccccc1O (centres undefined)
4 | 7.08 | 11.7 | COc1cc(Br)c2c(c1)CCN(C)C2Cc1ccccc1O (centres undefined)
5 | > 10 | > 10 | CCCN1CCc2cc(O)cc3c2C1Cc1ccccc1O3 (centres undefined)
6 | > 10 | 3.89 | CCCN1CCc2cccc3c2C1Cc1cc(OC)ccc1O3 (centres undefined)
7 | 0.275 | 2.88 | CN1CCc2cc(O)cc3c2C1Cc1ccccc1O3 (centres undefined)
8 | 8.51 | > 10 | CCN1CCc2cc(OC)cc3c2C1Cc1ccccc1O3 (centres undefined)
9 | 3.47 | > 10 | CCCN1CCc2cc(OC)cc3c2C1Cc1ccccc1O3 (centres undefined)
10 | 2.19 | 5.62 | CCN1CCc2cc(Br)cc(OC)c2C1Cc1ccccc1O (centres undefined)
11 | 0.851 | 7.59 | COc1ccc2c(c1)CC1c3c(ccc(Br)c3CCN1C)O2 (centres undefined)
12 | 1.23 | 5.25 | COc1ccc2c(c1)CC1c3c(cccc3O2)CCN1C (centres undefined)
13 | > 10 | > 10 | CCCN1CCc2cccc3c2C1Cc1cc(O)ccc1O3 (centres undefined)
14 | > 10 | 1.55 | CCN1CCc2c(Br)ccc(O)c2C1Cc1cc(OC)ccc1Br (centres undefined)
15 | > 10 | 6.76 | CCN1CCc2cccc3c2C1Cc1cc(O)ccc1O3 (centres undefined)
16 | > 10 | 3.47 | CCN1CCc2c(Br)ccc3c2C1Cc1cc(OC)ccc1O3 (centres undefined)
17 | 9.33 | 4.27 | COc1cc2c3c(c1)Oc1ccccc1CC3N(C)CC2 (centres undefined)
18 | 6.46 | 3.47 | CCN1CCc2cc(O)cc3c2C1Cc1ccccc1O3 (centres undefined)
19 | > 10 | 2.45 | CCCN1CCc2c(Br)ccc3c2C1Cc1cc(OC)ccc1O3 (centres undefined)
20 | 1.82 | 1.7 | COc1cc(Br)cc2c1C(Cc1ccccc1O)N(C)CC2 (centres undefined)
21 | > 10 | 7.41 | CCCN1CCc2c(Br)ccc(O)c2C1Cc1cc(OC)ccc1Br (centres undefined)
22 | 1.86 | > 10 | CCN1CCc2cccc3c2C1Cc1cc(OC)ccc1O3 (centres undefined)
